In article PMC3769332 (Molecular & Cellular Proteomics : MCP, 2013):
Ends that are not written are not given here.

Experiments:
SCRIB_3 = biological target: T1, SCRIB_3 (Homo sapiens, UniProt Q14160); assay: HTRF peptide-GST-PDZ binding
T1 sequence (Q14160 1004-1093 limits assumed): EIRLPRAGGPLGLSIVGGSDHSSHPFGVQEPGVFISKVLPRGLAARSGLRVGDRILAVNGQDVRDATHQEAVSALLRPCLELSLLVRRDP

Scrib PDZ1 = assay: HTRF peptide binding to Scrib PDZ1; design: species or system human
Xenopus embryo = assay: Neural tube closure in Xenopus embryos; type: in vivo, Xenopus laevis; details: MO injected in dorsal blastomeres at 4- to 8-cell stage
GST-Scrib PDZ3 = biological target: T2, GST-Scrib PDZ3 (human, UniProt Q14160 994-1103); assay: AlphaScreen or HTRF
T2 sequence (looked up): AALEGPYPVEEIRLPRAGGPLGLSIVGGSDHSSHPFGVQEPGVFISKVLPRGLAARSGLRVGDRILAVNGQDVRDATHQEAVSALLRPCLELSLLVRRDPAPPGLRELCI

[1] = test system: GST fused to the four Scrib PDZ domains; assay: GST-Scrib PDZ pull-down; type: binding, human; details: pull-down on transfected HEK 293T extracts
Scrib PDZ3 domain = assay: GST-Scrib PDZ pull-down, individual domain; type: binding, human; details: pull-down on HEK 293T extracts
Scrib PDZ4 = assay: GST-Scrib PDZ pull-down, individual domain; type: binding, human; details: pull-down on HEK 293T extracts
T47D cells = assay: Boyden chamber cell migration, T47D; type: cell-based; details: stimulation with 1 nM HRG, 12 h
Outline: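 Transwell migration through 8-μm pore polycarbonate membranes, underside coated with 25 μg/ml rat-tail collagen I. T47D cells were lipofectamine-transfected with pEGFP, pEGFP-Vangl2 or mutants, serum-starved 16 h, and seeded in the top chamber. The bottom chamber held medium with or without HRG for 12 h. Non-migrated cells were scraped off; migrated cells were fixed in 4% formaldehyde, crystal violet-stained (0.1%) and counted. Fold change, three independent experiments summed.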

wild-type MEFs = assay: Boyden chamber cell migration, wild-type MEF; type: cell-based, mouse; details: serum-induced
Outline: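 MEFs, wild-type or Crc/Crc, nucleofected transiently with GFP or GFP-Vangl2, then serum-starved 16 h and plated in the upper chamber of 8-μm pore polycarbonate transwells. Filter underside coated with human fibronectin ([…]). Serum (FCS) served as chemoattractant. Migrated cells were fixed in 4% formaldehyde, stained with 0.1% crystal violet and counted. Mann–Whitney U test versus control.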

MEF^Crc/Crc = assay: Boyden chamber cell migration, MEF Crc/Crc; type: cell-based, mouse; details: MEFs deficient for Scrib, serum-induced
SNX27 = assay: Co-affinity purification with SNX27, HEK 293T; type: cell-based; details: streptavidin affinity purification, Western blot

H-VLKNMNDPAWDETNL-OH [βPIX]
binding to Scrib PDZ3 (SCRIB_3; HTRF): able to bind | binding to Scrib PDZ1 (Scrib PDZ1): strongly bound

KSHKFVMRLQSETSV [Vangl2]
EC50 (SCRIB_3): 13 µM

SNX27 MO: morpholino 5′-TCCCCCTCCTCGTCCGCCATCTTTT-3′ targeting SNX27 translation initiation (all phosphorodiamidate morpholino (PMO))
neural tube closure (Xenopus embryo): neural tube closure was strongly impaired in a dose-dependent manner

B1: soluble non-biotinylated βPIX carboxy-terminal peptide (HTRF) (peptide)
chain: VLKNMNDPAWDETNL
EC50 (GST-Scrib PDZ3): 8 µM

B2: synthetic E6 carboxy-terminal peptide (peptide)
peptide: MSCCRSSRTRRETQL
EC50 (GST-Scrib PDZ3): 0.4 µM

B3: GFP-Vangl2: GFP fusion of Vangl2 overexpressed in cells (protein)
chain: MDTESQYSGYSYKSGHSRSSRKHRDRRDRHRSKSRDGGRGDKSVTIQAPGEPLLDNESTRGDERDDNWGETTTVVTGTSEHSISHDDLTRIAKDMEDSVPLDCSRHLGVAAGATLALLSFLTPLAFLLLPPLLWREELEPCGTACEGLFISVAFKLLILLLGSWALFFRRPKASLPRVFVLRALLMVLVFLLVVSYWLFYGVRILDARERSYQGVVQFAVSLVDALLFVHYLAVVLLELRQLQPQFTLKVVRSTDGASRFYNVGHLSIQRVAVWILEKYYHDFPVYNPALLNLPKSVLAKKVSGFKVYSLGEENSTNNSTGQSRAVIAAAARRRDNSHNEYYYEEAEHERRVRKRRARLVVAVEEAFTHIKRLQEEEQKNPREVMDPREAAQAIFASMARAMQKYLRTTKQQPYHTMESILQHLEFCITHDMTPKAFLERYLAAGPTIQYHKERWLAKQWTLVSEEPVTNGLKDGIVFLLKRQDFSLVVSTKKVPFFKLSEEFVDPKSHKFVMRLQSETSV
binding to GST-Scrib PDZ1-4 [1]: efficient binding | binding to individual GST-Scrib PDZ3 (Scrib PDZ3 domain): most efficient | binding to individual GST-Scrib PDZ4 (Scrib PDZ4): some weak binding | effect on cell migration (T47D cells): increased cell migration | effect on cell migration (T47D cells; listed as GFP-Vangl2^Lp): did not affect this increased cell migration | effect on cell migration (wild-type MEFs): increased cell migration | effect on cell migration (MEF^Crc/Crc): not significantly affected relative to control conditions

B4: HA-tagged Vangl2: HA-tagged Vangl2 expressed in HEK 293T cells (protein)
chain: MDTESQYSGYSYKSGHSRSSRKHRDRRDRHRSKSRDGGRGDKSVTIQAPGEPLLDNESTRGDERDDNWGETTTVVTGTSEHSISHDDLTRIAKDMEDSVPLDCSRHLGVAAGATLALLSFLTPLAFLLLPPLLWREELEPCGTACEGLFISVAFKLLILLLGSWALFFRRPKASLPRVFVLRALLMVLVFLLVVSYWLFYGVRILDARERSYQGVVQFAVSLVDALLFVHYLAVVLLELRQLQPQFTLKVVRSTDGASRFYNVGHLSIQRVAVWILEKYYHDFPVYNPALLNLPKSVLAKKVSGFKVYSLGEENSTNNSTGQSRAVIAAAARRRDNSHNEYYYEEAEHERRVRKRRARLVVAVEEAFTHIKRLQEEEQKNPREVMDPREAAQAIFASMARAMQKYLRTTKQQPYHTMESILQHLEFCITHDMTPKAFLERYLAAGPTIQYHKERWLAKQWTLVSEEPVTNGLKDGIVFLLKRQDFSLVVSTKKVPFFKLSEEFVDPKSHKFVMRLQSETSV
interaction with SNX27 (SNX27): interacts

B5: GFP-Vangl2ΔTSV: GFP-Vangl2 with deletion of the classical PDZ binding motif (protein)
chain: MDTESQYSGYSYKSGHSRSSRKHRDRRDRHRSKSRDGGRGDKSVTIQAPGEPLLDNESTRGDERDDNWGETTTVVTGTSEHSISHDDLTRIAKDMEDSVPLDCSRHLGVAAGATLALLSFLTPLAFLLLPPLLWREELEPCGTACEGLFISVAFKLLILLLGSWALFFRRPKASLPRVFVLRALLMVLVFLLVVSYWLFYGVRILDARERSYQGVVQFAVSLVDALLFVHYLAVVLLELRQLQPQFTLKVVRSTDGASRFYNVGHLSIQRVAVWILEKYYHDFPVYNPALLNLPKSVLAKKVSGFKVYSLGEENSTNNSTGQSRAVIAAAARRRDNSHNEYYYEEAEHERRVRKRRARLVVAVEEAFTHIKRLQEEEQKNPREVMDPREAAQAIFASMARAMQKYLRTTKQQPYHTMESILQHLEFCITHDMTPKAFLERYLAAGPTIQYHKERWLAKQWTLVSEEPVTNGLKDGIVFLLKRQDFSLVVSTKKVPFFKLSEEFVDPKSHKFVMRLQSE
effect on cell migration (T47D cells): in contrast to the deletion of the classical PDZ binding motif
